Assays:
HEK-293T = assay: Cytotoxicity against HEK293T cells assessed as cell growth inhibition measured after 48 hrs by MTT assay; format: functional, cell-based; settings: Homo sapiens
Method in brief: (§1)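 MTT cell viability read-out; IC50 obtained by non-linear regression of concentration–response data; values are mean ± SD of three independent experiments.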

[1] = Thermal stability of compound in boiling toluene at 120 degreeC assessed as time taken for compound decomposition at 1 mg/ml by HPLC analysis; format: physicochemical; settings: read-out: T50
HCC1806 = assay: Antiproliferative activity against human HCC1806 cells assessed as inhibition of cell viability measured after 48 hrs by MTT assay; format: functional, cell-based; settings: HCC1806, 48 h; method in brief: as §1
BT-474 = assay: Antiproliferative activity against human BT-474 cells assessed as inhibition of cell viability measured after 48 hrs by MTT assay; format: functional, cell-based; settings: BT-474, 48 h; method in brief: as §1
MCF7 [2] = assay: Antiproliferative activity against human MCF7 cells assessed as inhibition of cell viability measured after 48 hrs by MTT assay; format: functional, cell-based; settings: MCF7, 48 h; method in brief: as §1
MDA-MB-231 = assay: Antiproliferative activity against human MDA-MB-231 cells assessed as inhibition of cell viability measured after 48 hrs by MTT assay; format: functional, cell-based; settings: MDA-MB-231, 48 h; method in brief: as §1
SK-BR-3 = assay: Antiproliferative activity against human SK-BR-3 cells assessed as inhibition of cell viability measured after 48 hrs by MTT assay; format: functional, cell-based; settings: SK-BR-3, 48 h; method in brief: as §1
MDA-MB-468 = assay: Antiproliferative activity against human MDA-MB-468 cells assessed as inhibition of cell viability measured after 48 hrs by MTT assay; format: functional, cell-based; settings: MDA-MB-468, 48 h; method in brief: as §1
MCF7 [3] = assay: Antiproliferative activity against human MCF7 cells assessed as inhibition of cell viability at 20 uM measured after 48 hrs by MTT assay relative to control; format: functional

half-life at 1 mg/ml [1]	IC50 (HCC1806)	IC50 (BT-474)	IC50 (MCF7 [2])	IC50 (MDA-MB-231)	IC50 (SK-BR-3)	IC50 (MDA-MB-468)	Structure (SMILES)	IC50 (HEK-293T)	inhibition at 20 µM (MCF7 [3])
–	–	–	–	–	–	–	CO[C@@H]1[C@@H](OC(N)=O)[C@@H](O)[C@H](Oc2ccc3c(O)c(NC(=O)c4ccc(O)c(CC=C(C)C)c4)c(=O)oc3c2C)OC1(C)C [NOVOBIOCIN]	> 100 µM	–
< 5 min	–	–	–	–	–	–	CC(C)=CCC[C@]1(C)/C=C/[C@@H](OC(=O)C=C(C)C)[C@](C)(O)/C=C/C(=O)/C(CN2CCN(C)CC2)=C\C1	–	–
–	0.12 µM	0.027 µM	0.13 µM	0.15 µM	0.033 µM	0.033 µM	COC1=C2C[C@@H](C)C[C@H](OC)[C@H](O)[C@@H](C)/C=C(\C)[C@H](OC(N)=O)[C@@H](OC)/C=C\C=C(/C)C(=O)NC(=CC1=O)C2=O [GELDANAMYCIN]	0.53 µM	–
–	14.7 µM	–	16.7 µM	12.9 µM	–	> 20 µM	COc1cc(/C=C/C(=O)/C=C/N(C)CCN(C)C)cc(OC)c1	–	> 50%
–	14.8 µM	–	14.2 µM	9.13 µM	–	> 20 µM	COc1cc(/C=C/C(=O)/C=C/N2CCN(C)CC2)cc(OC)c1	–	> 50%
–	13.2 µM	–	12.9 µM	8.14 µM	–	> 20 µM	CN1CCN(/C=C/C(=O)/C=C/c2cccc3c2OCO3)CC1	–	> 50%
